From ChEMBL document CHEMBL1126255, “Excitatory amino acid receptor ligands. Synthesis and biological activity of 3-isoxazolol amino acids structurally related to homoibotenic acid” (J Med Chem, 1992)

Tests used:
[1] = target: T1, Glutamate receptor ionotropic, AMPA (Rattus norvegicus, UniProt P19490+P19491+P19492+P19493); test: Concentration required for 50% inhibition of [3H]AMPA binding to AMPA receptor in rat cortical slice preparation
[2] = target: Glutamate NMDA receptor; test: Concentration required for 50% inhibition of [3H]-MK-801 binding to N-methyl-D-aspartate glutamate receptor in rat cortical slice preparation
Summary of the method: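 Fully stimulated rat brain membranes prepared by the Ransom and Stec method. Otherwise per an earlier protocol. At least three independent experiments per value.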

[3] = target: Glutamate receptor ionotropic, kainate; test: Concentration required for 50% inhibition of [3H]-kainic acid binding to ionotropic glutamate receptor ionotropic kainate in rat cortical slice preparation
[4] = target: T1, Glutamate receptor ionotropic, AMPA; test: Concentration required for 50% inhibition of [3H]Glu binding to AMPA receptor in rat cortical slice preparation in the presence of 2.5 mM CaCl2
[5] = target: Glutamate NMDA receptor; test: Concentration required for 50% inhibition of [3H]-CPP binding to N-methyl-D-aspartate glutamate receptor in rat cortical slice preparation
Summary of the method: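 Rat brain membranes prepared by the Ransom and Stec method. [3H]CPP binding run per an earlier protocol, but ended by filtration through GF/B filters presoaked in 0.1% polyethyleneimine instead of centrifugation. At least three independent experiments per value.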

Structure (SMILES) | IC50 [1] [µM] | IC50 [2] [µM] | IC50 [3] [µM] | IC50 [4] [µM] | IC50 [5] [µM]
CCCCc1c(O)noc1CC(N)C(=O)O (configuration not stated) | 2 | > 100 | > 100 | 0.18 | > 100
CC(C)(C)c1onc(O)c1CC(N)C(=O)O (configuration not stated) |  | > 100 |  |  | > 100
Cc1c(O)noc1CC(N)C(=O)O (configuration not stated) | 0.6 | > 100 | > 100 | 0.18 | > 100
NC(Cc1onc(O)c1CCO)C(=O)O (configuration not stated) | 2 | > 100 | > 100 | 0.14 | > 100
CCCCCCCCc1c(O)noc1CC(N)C(=O)O (configuration not stated) | > 100 | > 100 | > 100 | 0.02 | > 100
